# Source: ChEMBL document CHEMBL4364274, “Synthesis and biological activity of glycyrrhetinic acid derivatives as antitumor agents” (Eur J Med Chem, 2019)
# What was measured:
# [1] = test system: MCF7; test: Antiproliferative activity against human MCF7 cells incubated for 72 hrs by MTT assay; format: functional, cell-based; conditions: MCF7, 72 h
# Method in brief: (§1)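 Cells in exponential growth were plated at 3×10^3 cells/well and grown 24 h at 37 °C in 5% CO2. They were then exposed to a range of drug concentrations for 72 h. MTT (5 mg/mL solution) was added for 4 h, the medium was discarded, and formazan was dissolved in DMSO before reading A490. Drug-free wells served as blanks. % inhibition was calculated as 1 − (sample−blank)/(control−blank), and IC50 was taken as the concentration giving 50% inhibition.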
# [2] = test system: MDCK; test: Cytotoxicity against MDCK cells incubated for 72 hrs by MTT assay; format: cell-based; conditions: Canis lupus familiaris; method in brief: as §1
# [3] = test system: HeLa; test: Antiproliferative activity against human HeLa cells incubated for 72 hrs by MTT assay; format: functional, cell-based; method in brief: as §1
# [4] = test system: A549; test: Antiproliferative activity against human A549 cells incubated for 72 hrs by MTT assay; format: functional, cell-based; conditions: A549, 72 h; method in brief: as §1
# [5] = test system: HepG2; test: Antiproliferative activity against human HepG2 cells incubated for 72 hrs by MTT assay; format: functional, cell-based; conditions: HepG2, 72 h; method in brief: as §1
Compound,IC50 [1],IC50 [2],IC50 [3],IC50 [4],IC50 [5]
CC[C@H](C)[C@H](NC(=O)OC(C)(C)C)C(=O)N[C@H]1CC[C@]2(C)[C@H]3C(=O)C=C4[C@@H]5C[C@@](C)(C(=O)OCc6ccccc6)CC[C@]5(C)CC[C@@]4(C)[C@]3(C)CC[C@H]2C1(C)C,> 40 µM,> 40 µM,> 40 µM,> 40 µM,> 40 µM
C[C@H](NC(=O)OC(C)(C)C)C(=O)N[C@H]1CC[C@]2(C)[C@H]3C(=O)C=C4[C@@H]5C[C@@](C)(C(=O)OCc6ccccc6)CC[C@]5(C)CC[C@@]4(C)[C@]3(C)CC[C@H]2C1(C)C,> 40 µM,> 40 µM,> 40 µM,> 40 µM,> 40 µM
CSCC[C@H](N)C(=O)O[C@H]1CC[C@]2(C)[C@H]3C(=O)C=C4[C@@H]5C[C@@](C)(C(=O)OCc6ccccc6)CC[C@]5(C)CC[C@@]4(C)[C@]3(C)CC[C@H]2C1(C)C,8.07 µM,39.2 µM,10.6 µM,7.53 µM,9.96 µM
CC(C)C[C@H](NC(=O)OC(C)(C)C)C(=O)N[C@H]1CC[C@]2(C)[C@H]3C(=O)C=C4[C@@H]5C[C@@](C)(C(=O)OCc6ccccc6)CC[C@]5(C)CC[C@@]4(C)[C@]3(C)CC[C@H]2C1(C)C,> 40 µM,> 40 µM,> 40 µM,> 40 µM,> 40 µM
CC[C@H](C)[C@H](N)C(=O)O[C@H]1CC[C@]2(C)[C@H]3C(=O)C=C4[C@@H]5C[C@@](C)(C(=O)OCc6ccccc6)CC[C@]5(C)CC[C@@]4(C)[C@]3(C)CC[C@H]2C1(C)C,10 µM,9.01 µM,9.65 µM,4.97 µM,8.15 µM
CSCC[C@H](NC(=O)OC(C)(C)C)C(=O)O[C@H]1CC[C@]2(C)[C@H]3C(=O)C=C4[C@@H]5C[C@@](C)(C(=O)OCc6ccccc6)CC[C@]5(C)CC[C@@]4(C)[C@]3(C)CC[C@H]2C1(C)C,> 40 µM,> 40 µM,> 40 µM,> 40 µM,> 40 µM
CC(C)C[C@H](N)C(=O)N[C@H]1CC[C@]2(C)[C@H]3C(=O)C=C4[C@@H]5C[C@@](C)(C(=O)OCc6ccccc6)CC[C@]5(C)CC[C@@]4(C)[C@]3(C)CC[C@H]2C1(C)C,6.1 µM,4.65 µM,2.3 µM,3.28 µM,6.21 µM
CC1(C)[C@@H](O)CC[C@]2(C)[C@H]3C(=O)C=C4[C@@H]5C[C@@](C)(C(=O)O)CC[C@]5(C)CC[C@@]4(C)[C@]3(C)CC[C@@H]12 [ENOXOLONE],> 40 µM,> 40 µM,> 40 µM,> 40 µM,> 40 µM
CC(C)(C)OC(=O)N1CCC[C@H]1C(=O)O[C@H]1CC[C@]2(C)[C@H]3C(=O)C=C4[C@@H]5C[C@@](C)(C(=O)OCc6ccccc6)CC[C@]5(C)CC[C@@]4(C)[C@]3(C)CC[C@H]2C1(C)C,> 40 µM,> 40 µM,> 40 µM,> 40 µM,> 40 µM
C[C@H](NC(=O)OC(C)(C)C)C(=O)O[C@H]1CC[C@]2(C)[C@H]3C(=O)C=C4[C@@H]5C[C@@](C)(C(=O)OCc6ccccc6)CC[C@]5(C)CC[C@@]4(C)[C@]3(C)CC[C@H]2C1(C)C,> 40 µM,> 40 µM,> 40 µM,> 40 µM,> 40 µM
CC1(C)[C@@H](OC(=O)[C@@H](N)Cc2ccccc2)CC[C@]2(C)[C@H]3C(=O)C=C4[C@@H]5C[C@@](C)(C(=O)OCc6ccccc6)CC[C@]5(C)CC[C@@]4(C)[C@]3(C)CC[C@@H]12,14.4 µM,14.4 µM,18.8 µM,17 µM,> 40 µM
CN(CC(=O)N[C@H]1CC[C@]2(C)[C@H]3C(=O)C=C4[C@@H]5C[C@@](C)(C(=O)OCc6ccccc6)CC[C@]5(C)CC[C@@]4(C)[C@]3(C)CC[C@H]2C1(C)C)C(=O)OC(C)(C)C,> 40 µM,> 40 µM,> 40 µM,> 40 µM,> 40 µM
CSCC[C@H](NC(=O)OC(C)(C)C)C(=O)N[C@H]1CC[C@]2(C)[C@H]3C(=O)C=C4[C@@H]5C[C@@](C)(C(=O)OCc6ccccc6)CC[C@]5(C)CC[C@@]4(C)[C@]3(C)CC[C@H]2C1(C)C,> 40 µM,> 40 µM,> 40 µM,> 40 µM,> 40 µM
CC(C)(C)OC(=O)NCC(=O)O[C@H]1CC[C@]2(C)[C@H]3C(=O)C=C4[C@@H]5C[C@@](C)(C(=O)OCc6ccccc6)CC[C@]5(C)CC[C@@]4(C)[C@]3(C)CC[C@H]2C1(C)C,> 40 µM,> 40 µM,> 40 µM,> 40 µM,> 40 µM
CC(C)(C)OC(=O)N[C@@H](Cc1ccccc1)C(=O)O[C@H]1CC[C@]2(C)[C@H]3C(=O)C=C4[C@@H]5C[C@@](C)(C(=O)OCc6ccccc6)CC[C@]5(C)CC[C@@]4(C)[C@]3(C)CC[C@H]2C1(C)C,> 40 µM,> 40 µM,> 40 µM,> 40 µM,> 40 µM
CC1(C)[C@@H](NC(=O)CN)CC[C@]2(C)[C@H]3C(=O)C=C4[C@@H]5C[C@@](C)(C(=O)OCc6ccccc6)CC[C@]5(C)CC[C@@]4(C)[C@]3(C)CC[C@@H]12,2.85 µM,3.75 µM,3.01 µM,2.44 µM,3.47 µM
CC(C)C[C@H](N)C(=O)O[C@H]1CC[C@]2(C)[C@H]3C(=O)C=C4[C@@H]5C[C@@](C)(C(=O)OCc6ccccc6)CC[C@]5(C)CC[C@@]4(C)[C@]3(C)CC[C@H]2C1(C)C,11.9 µM,19.3 µM,43.1 µM,22.9 µM,14.9 µM
C[C@H](N)C(=O)O[C@H]1CC[C@]2(C)[C@H]3C(=O)C=C4[C@@H]5C[C@@](C)(C(=O)OCc6ccccc6)CC[C@]5(C)CC[C@@]4(C)[C@]3(C)CC[C@H]2C1(C)C,4.39 µM,3.4 µM,5 µM,3.17 µM,3.07 µM
CC[C@H](C)[C@H](NC(=O)OC(C)(C)C)C(=O)O[C@H]1CC[C@]2(C)[C@H]3C(=O)C=C4[C@@H]5C[C@@](C)(C(=O)OCc6ccccc6)CC[C@]5(C)CC[C@@]4(C)[C@]3(C)CC[C@H]2C1(C)C,> 40 µM,> 40 µM,> 40 µM,> 40 µM,> 40 µM
CNCC(=O)O[C@H]1CC[C@]2(C)[C@H]3C(=O)C=C4[C@@H]5C[C@@](C)(C(=O)OCc6ccccc6)CC[C@]5(C)CC[C@@]4(C)[C@]3(C)CC[C@H]2C1(C)C,3.89 µM,5.76 µM,8 µM,5 µM,4.56 µM
CC(C)C[C@H](NC(=O)OC(C)(C)C)C(=O)O[C@H]1CC[C@]2(C)[C@H]3C(=O)C=C4[C@@H]5C[C@@](C)(C(=O)OCc6ccccc6)CC[C@]5(C)CC[C@@]4(C)[C@]3(C)CC[C@H]2C1(C)C,> 40 µM,> 40 µM,> 40 µM,> 40 µM,> 40 µM
CC1(C)[C@@H](OC(=O)[C@@H]2CCCN2)CC[C@]2(C)[C@H]3C(=O)C=C4[C@@H]5C[C@@](C)(C(=O)OCc6ccccc6)CC[C@]5(C)CC[C@@]4(C)[C@]3(C)CC[C@@H]12,5.22 µM,9.63 µM,9.05 µM,4.73 µM,6.39 µM
CC1(C)[C@@H](NC(=O)[C@@H](N)Cc2ccccc2)CC[C@]2(C)[C@H]3C(=O)C=C4[C@@H]5C[C@@](C)(C(=O)OCc6ccccc6)CC[C@]5(C)CC[C@@]4(C)[C@]3(C)CC[C@@H]12,3.28 µM,5.02 µM,2.24 µM,3.01 µM,5.05 µM
CC(C)(C)OC(=O)N[C@@H](Cc1ccccc1)C(=O)N[C@H]1CC[C@]2(C)[C@H]3C(=O)C=C4[C@@H]5C[C@@](C)(C(=O)OCc6ccccc6)CC[C@]5(C)CC[C@@]4(C)[C@]3(C)CC[C@H]2C1(C)C,> 40 µM,> 40 µM,> 40 µM,> 40 µM,> 40 µM
CC1(C)[C@@H](OC(=O)CN)CC[C@]2(C)[C@H]3C(=O)C=C4[C@@H]5C[C@@](C)(C(=O)OCc6ccccc6)CC[C@]5(C)CC[C@@]4(C)[C@]3(C)CC[C@@H]12,3.81 µM,4.43 µM,3.3 µM,2.75 µM,3.31 µM
CNCC(=O)N[C@H]1CC[C@]2(C)[C@H]3C(=O)C=C4[C@@H]5C[C@@](C)(C(=O)OCc6ccccc6)CC[C@]5(C)CC[C@@]4(C)[C@]3(C)CC[C@H]2C1(C)C,3.41 µM,3.17 µM,3.2 µM,3.35 µM,3.79 µM
CC(C)(C)OC(=O)N1CCC[C@H]1C(=O)N[C@H]1CC[C@]2(C)[C@H]3C(=O)C=C4[C@@H]5C[C@@](C)(C(=O)OCc6ccccc6)CC[C@]5(C)CC[C@@]4(C)[C@]3(C)CC[C@H]2C1(C)C,> 40 µM,> 40 µM,> 40 µM,> 40 µM,> 40 µM
CC[C@H](C)[C@H](N)C(=O)N[C@H]1CC[C@]2(C)[C@H]3C(=O)C=C4[C@@H]5C[C@@](C)(C(=O)OCc6ccccc6)CC[C@]5(C)CC[C@@]4(C)[C@]3(C)CC[C@H]2C1(C)C,4.69 µM,4.13 µM,2.94 µM,3.43 µM,5.15 µM
